Data taken from ChEMBL document CHEMBL2434966, “Novel N-4-piperazinyl-ciprofloxacin-chalcone hybrids: synthesis, physicochemical properties, anticancer and topoisomerase I and II inhibitory activity” (Eur J Med Chem, 2013).

Columns and labels:
Format in all cases: functional
[1] = tested on: NCI-H226; test: Growth inhibition of human NCI-H226 cells assessed as cell growth at 10^-5 M after 48 hrs by sulforhodamine B assay; settings: NCI-H226, 48 h, read-out: Activity
Outline: (§1)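 NCI 60-cell-line primary one-dose screen. Cells were exposed to a single 10^-5 M concentration for 48 h. The end point was sulforhodamine B protein staining, read spectrophotometrically. Results are reported as percent growth of treated cells relative to untreated control cells.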

[2] = tested on: MDA-MB-231; test: Growth inhibition of human MDA-MB-231 cells assessed as cell growth at 10^-5 M after 48 hrs by sulforhodamine B assay; settings: MDA-MB-231, 48 h, read-out: Activity; outline: as §1
[3] = tested on: HT-29; test: Growth inhibition of human HT-29 cells after 48 hrs by sulforhodamine B assay; settings: HT-29, 48 h; for CC50: read-out: LC50 (the source's name)
Outline: (§2)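 NCI 60-panel five-dose test at 10-fold dilutions, 10^-4 to 10^-8 M, with 48 h continuous exposure and SRB protein read-out. Percent growth derived from time-zero, untreated-control and treated absorbances. GI50 is the concentration where [(Ti-Tz)/(C-Tz)]×100 = 50. TGI is taken at Ti = Tz. LC50 is taken at [(Ti-Tz)/Tz]×100 = -50.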

[4] = tested on: SW-620; test: Growth inhibition of human SW620 cells after 48 hrs by sulforhodamine B assay; settings: SW-620, 48 h; for CC50: read-out: LC50 (the source's name)
Outline: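 NCI 60-cell panel, five concentrations (10-fold dilutions, 0.01–100 µM), 48 h continuous exposure; SRB protein stain read spectrophotometrically. Percent growth from time-zero, untreated-control and treated absorbances. GI50 is the concentration giving 50% lower net protein increase than control. Values beyond the tested range are reported as more or less than the highest or lowest concentration.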

[5] = tested on: HL-60(TB); test: Growth inhibition of human HL-60(TB) cells assessed as cell growth at 10^-5 M after 48 hrs by sulforhodamine B assay; settings: HL-60, 48 h, read-out: Activity
Outline: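 NCI one-dose primary screen: compound added once at 10^-5 M, cultures incubated 48 h, end point by SRB protein-binding dye. Result given as percent growth of treated cells relative to untreated control cells, measured spectrophotometrically.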

[6] = tested on: RPMI-8226; test: Growth inhibition of human RPMI8226 cells assessed as cell growth at 10^-5 M after 48 hrs by sulforhodamine B assay; settings: RPMI-8226, 48 h, read-out: Activity; outline: as §1
[7] = tested on: DU-145; test: Growth inhibition of human DU145 cells assessed as cell growth at 10^-5 M after 48 hrs by sulforhodamine B assay; settings: DU-145, 48 h, read-out: Activity
Outline: (§3)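 NCI 60-cell-line primary screen. Single concentration of 10^-5 M, 48 h incubation. End point by sulforhodamine B protein staining read spectrophotometrically. Reported as percent growth of treated cells relative to untreated control cells.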

[8] = tested on: SNB-19; test: Growth inhibition of human SNB19 cells assessed as cell growth at 10^-5 M after 48 hrs by sulforhodamine B assay; settings: SNB-19, 48 h, read-out: Activity
Outline: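 NCI primary one-dose screen: single concentration of 10^-5 M added to culture, 48 h incubation, SRB protein-dye endpoint. Percent growth of treated cells measured spectrophotometrically against untreated controls.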

[9] = Growth inhibition of human Hs 578T cells after 48 hrs by sulforhodamine B assay; settings: for CC50: read-out: LC50 (the source's name); outline: as §2
[10] = tested on: OVCAR-3; test: Growth inhibition of human OVCAR3 cells after 48 hrs by sulforhodamine B assay; settings: OVCAR-3, 48 h; for CC50: read-out: LC50 (the source's name)
Outline: (§4)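 NCI five-dose screen on the full 60-cell-line panel. Cells were given 10-fold dilutions from 10^-4 to 10^-8 M with continuous 48 h exposure, and growth was read by SRB staining. Percent growth was taken from time-zero, control and treated absorbances. GI50, TGI and LC50 were then derived, the GI50 being the concentration that gives a 50% lower net protein increase than control.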

[11] = tested on: MCF7; test: Growth inhibition of human MCF7 cells assessed as cell growth at 10^-5 M after 48 hrs by sulforhodamine B assay; settings: MCF7, 48 h, read-out: Activity; outline: as §3
[12] = tested on: NCI-H23; test: Growth inhibition of human NCI-H23 cells after 48 hrs by sulforhodamine B assay; settings: NCI-H23, 48 h; for CC50: read-out: LC50 (the source's name); outline: as §4
[13] = tested on: RXF 393; test: Growth inhibition of human RXF393 cells after 48 hrs by sulforhodamine B assay; settings: RXF 393, 48 h; for CC50: read-out: LC50 (the source's name); outline: as §4
[14] = tested on: SK-MEL-5; test: Growth inhibition of human SK-MEL-5 cells after 48 hrs by sulforhodamine B assay; settings: SK-MEL-5, 48 h; for CC50: read-out: LC50 (the source's name); outline: as §4
[15] = tested on: SK-MEL-28; test: Growth inhibition of human SK-MEL-28 cells after 48 hrs by sulforhodamine B assay; settings: SK-MEL-28, 48 h; for CC50: read-out: LC50 (the source's name); outline: as §4
[16] = tested on: OVCAR-8; test: Growth inhibition of human OVCAR8 cells assessed as cell growth at 10^-5 M after 48 hrs by sulforhodamine B assay; settings: OVCAR-8, 48 h, read-out: Activity; outline: as §1
[17] = Growth inhibition of human Hs 578T cells assessed as cell growth at 10^-5 M after 48 hrs by sulforhodamine B assay; settings: read-out: Activity; outline: as §3
[18] = tested on: SF-295; test: Growth inhibition of human SF295 cells after 48 hrs by sulforhodamine B assay; settings: SF-295, 48 h; outline: as §4
[19] = tested on: 786-0; test: Growth inhibition of human 786-0 cells after 48 hrs by sulforhodamine B assay; settings: 786-0, 48 h; outline: as §2
[20] = tested on: SK-MEL-2; test: Growth inhibition of human SK-MEL-2 cells assessed as cell growth at 10^-5 M after 48 hrs by sulforhodamine B assay; settings: SK-MEL-2, 48 h, read-out: Activity; outline: as §1
[21] = tested on: SF-268; test: Growth inhibition of human SF268 cells assessed as cell growth at 10^-5 M after 48 hrs by sulforhodamine B assay; settings: SF-268, 48 h, read-out: Activity; outline: as §1
[22] = tested on: K562; test: Growth inhibition of human K562 cells assessed as cell growth at 10^-5 M after 48 hrs by sulforhodamine B assay; settings: K562, 48 h, read-out: Activity; outline: as §3
[23] = tested on: HOP-62; test: Growth inhibition of human HOP62 cells after 48 hrs by sulforhodamine B assay; settings: HOP-62, 48 h; outline: as §2
[24] = tested on: SK-MEL-28; test: Growth inhibition of human SK-MEL-28 cells assessed as cell growth at 10^-5 M after 48 hrs by sulforhodamine B assay; settings: SK-MEL-28, 48 h, read-out: Activity; outline: as §1
[25] = tested on: MDA-MB-231; test: Growth inhibition of human MDA-MB-231 cells after 48 hrs by sulforhodamine B assay; settings: MDA-MB-231, 48 h; outline: as §2

## O=C(CN1CCN(c2cc3c(cc2F)c(=O)c(C(=O)O)cn3C2CC2)CC1)Nc1ccc(C(=O)/C=C/c2ccccc2)cc1
[1]
  growth at 10 µM: 57.4%
[2]
  growth at 10 µM: 55.1%
[3]
  GI50: 2.99 µM
  TGI: 10.3 µM
  CC50: > 100 µM
[4]
  GI50: 3.8 µM
  TGI: > 100 µM
  CC50: > 100 µM
[5]
  growth at 10 µM: 40.9%
[6]
  growth at 10 µM: 2.45%
[7]
  growth at 10 µM: 43.1%
[8]
  growth at 10 µM: 40.3%
[9]
  GI50: 4.99 µM
  TGI: > 100 µM
  CC50: > 100 µM
[10]
  GI50: 3.64 µM
  TGI: > 100 µM
  CC50: > 100 µM
[11]
  growth at 10 µM: 12.5%
[12]
  GI50: 2.48 µM
  TGI: 14.3 µM
  CC50: > 100 µM
[13]
  GI50: 2.5 µM
  TGI: > 100 µM
  CC50: > 100 µM
[14]
  GI50: 2.74 µM
  TGI: 13 µM
  CC50: > 100 µM
[15]
  GI50: 18.8 µM
  TGI: > 100 µM
  CC50: > 100 µM
[16]
  growth at 10 µM: 6.3%
[17]
  growth at 10 µM: 51.9%
[18]
  GI50: 2.11 µM
  LC50 (concentration giving 50% net cell kill): > 100 µM
  TGI: 6.25 µM
[19]
  GI50: 4.5 µM
  LC50: > 100 µM
  TGI: > 100 µM
[20]
  growth at 10 µM: 53.7%
[21]
  growth at 10 µM: 37%
[22]
  growth at 10 µM: 14.2%
[23]
  GI50: 4.46 µM
  LC50 (concentration killing 50% of starting cells): > 100 µM
  TGI: > 100 µM
[24]
  growth at 10 µM: 85.7%
[25]
  GI50: 1.84 µM
  LC50 (50% lethal concentration): > 100 µM
  TGI: 5.13 µM

## COc1cc(/C=C/C(=O)c2ccc(NC(=O)CN3CCN(c4cc5c(cc4F)c(=O)c(C(=O)O)cn5C4CC4)CC3)cc2)cc(OC)c1OC
[1]
  growth at 10 µM: -9.81%
[2]
  growth at 10 µM: 27.6%
[3]
  GI50: 0.23 µM
  TGI: 0.63 µM
  CC50: 9.13 µM
[4]
  GI50: 0.42 µM
  TGI: 3.2 µM
  CC50: > 100 µM
[5]
  growth at 10 µM: -33.7%
[6]
  growth at 10 µM: -18.8%
[7]
  growth at 10 µM: 2.17%
[8]
  growth at 10 µM: 34.9%
[9]
  GI50: 53.8 µM
  TGI: > 100 µM
  CC50: > 100 µM
[10]
  GI50: 0.29 µM
  TGI: 0.92 µM
  CC50: 9.04 µM
[11]
  growth at 10 µM: 26.5%
[12]
  GI50: 0.56 µM
  TGI: 2.91 µM
  CC50: 14.2 µM
[13]
  GI50: 0.34 µM
  TGI: 1.06 µM
  CC50: 3.47 µM
[14]
  GI50: 1.06 µM
  TGI: 4.06 µM
  CC50: > 100 µM
[15]
  GI50: 1.1 µM
  TGI: 17 µM
  CC50: 98.2 µM
[16]
  growth at 10 µM: 4.74%
[17]
  growth at 10 µM: 76.8%
[18]
  GI50: 0.53 µM
  LC50 (concentration giving 50% net cell kill): 53.1 µM
  TGI: 3.13 µM
[19]
  GI50: 0.6 µM
  LC50: 7.7 µM
  TGI: 2.38 µM
[20]
  growth at 10 µM: 30%
[21]
  growth at 10 µM: -1.11%
[22]
  growth at 10 µM: 1.66%
[23]
  GI50: 0.36 µM
  LC50 (concentration killing 50% of starting cells): 56.9 µM
  TGI: 11.4 µM
[24]
  growth at 10 µM: 34%
[25]
  GI50: 0.51 µM
  LC50 (50% lethal concentration): > 100 µM
